High-throughput results (PubChem BioAssay)
Shown are actives, neighbours in structure and some others; about 1.8% of the full set was active somewhere.
Cneo AK release: Cryptococcus neoformans lysis via adenylate kinase release; C. neoformans lysis, adenylate kinase release luminescence, 4 h; normalised: neutral wells 0, clomiphene wells 100; lysis activity, % at 15 µM; hit rate 0.2% among 360,000;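 active means mean lysis activity across replicates of at least 80%, whatever share of replicates individually reach that level; inactive means mean lysis activity below 80%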
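Material: C. neoformans cells | Amount: Yeast cell density of 5 × 10^6 cells/mL | Medium: Fresh YPD growth medium | Dosing: Single dose | Times: Static 4 h at 37 °C with compound, 1 h detection | Detection: AK luminescence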
C2C12 statin: protects C2C12 myotubes from simvastatin toxicity; ATP luminescence, 48 h; scaled: DMSO 0, geranylgeraniol control 100; rescue of ATP level, % at 7.49 µM; hit rate 0.78% among 330,000;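 active means mean ATP rescue above about 67%, or every replicate alone reaching that limit, limit read from the data, passing the limit was not always enough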;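 further: myotubes were challenged with 10 µM simvastatin during compound exposure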
SUMO Mot1 rescue: inhibitors of SUMOylation pathway: yeast Mot1-301 growth rescue. S. cerevisiae Mot1-301 growth rescue, ATP luminescence, 38.5C; percent above DMSO median, 100 means doubled. growth rescue, % at 18.8 µM. hit rate 1% among 320,000. AID 2716;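 active means every valid replicate shows activation above 250% relative to neutral control wells; inactive means the rest, any valid replicate at or below 250%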;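 further: OY570 slx delta 5 strain wells were the positive control but not used for scaling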
Efflux pump mplx: antifungal efflux pump inhibition, Nile Red retention. S. cerevisiae Candida pump triplex. inhibition, % at 10 µM. hit rate 0.44% among 330,000. AID 485275;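 active means plate passing quality check with inhibition over a set limit, or well fluorescence over plate mean plus 4 SD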;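 further: Nile Red retained in pooled yeast measured as flow cytometry median fluorescence; 0% = buffer negative control and 100% = Enniatin B positive control; higher means more Nile Red kept so more efflux inhibition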
Mot1 SUMO dose: yeast SUMO pathway inhibition in dose response | shares compounds with SUMO Mot1 rescue | S. cerevisiae Mot1-301 galactose growth, ATP luminescence, 24 h; -100 = growth of slx-deleted rescue strain | 2,300 tested, under 10 active | growth activity, percent, % at 42 µM;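 active means Signal drops as the depositor expects, and the fitted half-maximal dose is no more than ten times the top valid tested dose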;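 further: more negative values mean stronger growth rescue toward the control strain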
* hit, by the source's call; [ ] = dose if it differs, or a comment.

What do the screens show for `O=C(Cc1ccc(F)cc1)Nc1nc(-c2ccc(F)cc2)cs1`?
Cneo AK release: -2; C2C12 statin: -16; SUMO Mot1 rescue: active; Efflux pump mplx: 0; Mot1 SUMO dose: -1

How did CC(=O)Cc1nsc(Nc2cccc(C)c2)n1 do in these assays?
Cneo AK release: 4; C2C12 statin: 5; SUMO Mot1 rescue: 901*; Efflux pump mplx: 0; Mot1 SUMO dose: 0

What do the screens show for `O=C(/C=C/c1cccc([N+](=O)[O-])c1)Nc1ccccn1`?
Cneo AK release: 1; Efflux pump mplx: 0

How did COc1ccc(N2CCN(C(c3cccs3)C(C)NS(C)(=O)=O)CC2)cc1 (centres undefined) do in these assays?
SUMO Mot1 rescue: 379*; Efflux pump mplx: 0; Mot1 SUMO dose: 1

How did Cn1c(=O)c2c(nc(N3CCOCC3)n2CCCNC2=NCCC2)n(C)c1=O do in these assays?
Cneo AK release: -2; SUMO Mot1 rescue: 1; Efflux pump mplx: 0

Results for CCOC(=O)N1CCN(C(=O)COc2ccc(S(=O)(=O)NCC(C)C)cc2C)CC1 ?
Cneo AK release: -1; C2C12 statin: 30; SUMO Mot1 rescue: -12; Efflux pump mplx: 0

What do the screens show for `C/C(=N\Nc1nc(N)cc(Cl)n1)c1ccc(Cl)c(Cl)c1`?
SUMO Mot1 rescue: 6; Efflux pump mplx: 0

How did O=C(NC1CCCC1)N1CCCCN2[C@H](C1)[C@H](c1ccc(-c3cncnc3)cc1)[C@@H]2CO do in these assays?
Cneo AK release: -3

What do the screens show for `CN(C)C(=O)c1cc(C(=O)c2ccc(C(F)(F)F)cc2F)c[nH]1`?
C2C12 statin: 8; SUMO Mot1 rescue: 500*; Efflux pump mplx: 0; Mot1 SUMO dose: 0

What do the screens show for `C[C@H]1CN([C@@H](C)CO)S(=O)(=O)c2ccc(C#CC3CC3)cc2O[C@H]1CN(C)C(=O)Cc1ccncc1`?
Cneo AK release: 53; C2C12 statin: 24

What do the screens show for `CCNCc1nc2cc(Cl)ccc2c(=O)[nH]1`?
SUMO Mot1 rescue: 831*; Efflux pump mplx: 0; Mot1 SUMO dose: 0

How did CCOC(=O)N1CCN(S(=O)(=O)c2ccc(Br)s2)CC1 do in these assays?
Cneo AK release: 4; C2C12 statin: -5; SUMO Mot1 rescue: 365*; Efflux pump mplx: 0; Mot1 SUMO dose: 0

What do the screens show for `CCC(=O)N1CCC2(CC1)Oc1ccc(Cl)cc1C(=O)C21CC(c2cccnc2)=NO1` (centres undefined)?
Cneo AK release: -1; C2C12 statin: -2; SUMO Mot1 rescue: -18; Efflux pump mplx: 0

What do the screens show for `C[C@H]1CN([C@@H](C)CO)C(=O)c2cccc(NS(C)(=O)=O)c2O[C@@H]1CN(C)S(=O)(=O)c1ccccc1`?
Cneo AK release: 54

Results for Cc1ccc(S(=O)(=O)NNC(=O)c2ccccc2-n2cccc2)cc1 ?
Cneo AK release: -3; C2C12 statin: 10; SUMO Mot1 rescue: 51; Efflux pump mplx: 0

What do the screens show for `Cc1sc2nc(CN3CCCC3)nc(NCc3ccncc3)c2c1C`?
SUMO Mot1 rescue: 802*; Efflux pump mplx: 0; Mot1 SUMO dose: 0

How did O=C(Cc1cccs1)Nc1nnc(CCc2ccccc2)s1 do in these assays?
Cneo AK release: -2; C2C12 statin: -4; SUMO Mot1 rescue: -19; Efflux pump mplx: 0

What do the screens show for `CN(CC(=O)Nc1sccc1C#N)S(=O)(=O)c1ccc(F)cc1`?
Cneo AK release: 2; C2C12 statin: -9

How did CO[C@@H]1CN(C)C(=O)c2ccc(NC(=O)C3CCCCC3)cc2OC[C@H](C)N(C)C[C@H]1C do in these assays?
Cneo AK release: 3; C2C12 statin: -13

What do the screens show for `CSc1nc2c(cc1C#N)CCC2`?
Cneo AK release: -1; C2C12 statin: 2; SUMO Mot1 rescue: 109; Efflux pump mplx: 0

How did C=CC(=O)NC1CC2CCC1(C)C2(C)C (centres undefined) do in these assays?
Cneo AK release: 5; C2C12 statin: -4; SUMO Mot1 rescue: 459*; Efflux pump mplx: 0; Mot1 SUMO dose: 1

What do the screens show for `Cc1noc(C)c1NC(=O)N(C)C[C@H]1OCCCC[C@H](C)Oc2ccc(NC(=O)C3CCCCC3)cc2C(=O)N([C@@H](C)CO)C[C@@H]1C`?
Cneo AK release: 3

How did Cc1cccc(OCCN2CSC(=S)N(C)C2)c1 do in these assays?
SUMO Mot1 rescue: 372*; Efflux pump mplx: 0; Mot1 SUMO dose: 0

What do the screens show for `CCOC(=O)N1CCN(C(=O)c2ccc(CS(=O)(=O)c3c(Cl)cccc3Cl)o2)CC1`?
Cneo AK release: -2; C2C12 statin: -4; SUMO Mot1 rescue: 603*; Efflux pump mplx: 0; Mot1 SUMO dose: 0

Results for CCCc1nnc(NC(=O)c2cn(CC)c3cc(N4CCN(C)CC4)c(F)cc3c2=O)s1 ?
Cneo AK release: 6; SUMO Mot1 rescue: 644*; Efflux pump mplx: 0; Mot1 SUMO dose: 0[21 µM]

What do the screens show for `C=CCn1c(CCC)nc2ccccc21`?
SUMO Mot1 rescue: 634*; Efflux pump mplx: 0; Mot1 SUMO dose: 0

What do the screens show for `Cc1cnc(NC(=O)c2cc(S(=O)(=O)N(C)C)ccc2N2CCCC2)s1`?
Cneo AK release: -2; C2C12 statin: -6; SUMO Mot1 rescue: -29; Efflux pump mplx: 0

What do the screens show for `COc1ccc(C2NC(=O)c3ccccc3O2)cc1` (centres undefined)?
Cneo AK release: 1; C2C12 statin: -5; SUMO Mot1 rescue: 529*; Efflux pump mplx: 0; Mot1 SUMO dose: 0

How did Oc1c(Br)cc(Br)cc1C=Nc1cccnc1 do in these assays?
Cneo AK release: -1; C2C12 statin: 7; SUMO Mot1 rescue: 481*; Efflux pump mplx: -2; Mot1 SUMO dose: -1

What do the screens show for `Cc1c(Cl)cccc1NC(=S)NCCc1ccc(F)cc1`?
Cneo AK release: 7; C2C12 statin: 33; SUMO Mot1 rescue: 2; Efflux pump mplx: 0

What do the screens show for `O=S(=O)(NCC1CCCO1)c1cc(Cl)ccc1Br` (centres undefined)?
Cneo AK release: -5; C2C12 statin: 4; SUMO Mot1 rescue: 467*; Efflux pump mplx: 0; Mot1 SUMO dose: 1

How did CCCCN(C(=O)C1CCCC1)c1c(N)n(Cc2ccccc2)c(=O)[nH]c1=O do in these assays?
Cneo AK release: 0; C2C12 statin: 5; SUMO Mot1 rescue: 4; Efflux pump mplx: 0

Results for COc1cc(C(=O)Nc2sc3c(c2C(=O)O)CCC(C)C3)cc(OC)c1OC (centres undefined) ?
Cneo AK release: 1; C2C12 statin: -19; SUMO Mot1 rescue: 438*; Efflux pump mplx: 0; Mot1 SUMO dose: 0

What do the screens show for `O=c1[nH]c(Sc2ccc([N+](=O)[O-])cc2[N+](=O)[O-])nc2ccccc12`?
Cneo AK release: 8; SUMO Mot1 rescue: 197; Efflux pump mplx: 0

What do the screens show for `O=C(Nc1cccc(Cl)c1)OCc1cncs1`?
SUMO Mot1 rescue: active; Efflux pump mplx: 0; Mot1 SUMO dose: 0

How did COc1cc(CCC(=O)OCc2ccccc2C#N)cc(OC)c1OC do in these assays?
Cneo AK release: 6; C2C12 statin: 0; SUMO Mot1 rescue: 88; Efflux pump mplx: 0
